Measurements reported in ChEMBL document CHEMBL1127520, “N-omega-fluoroalkyl analogs of (1R)-2 beta-carbomethoxy-3 beta-(4-iodophenyl)-tropane (beta-CIT): radiotracers for positron emission tomography and single photon emission computed tomography imaging of dopamine transporters” (J Med Chem, 1994).

Tests used:
Rattus norvegicus [1] = assay: The compound was evaluated for its behavioral activity i.e., locomotor arousal in rat for a dose of 1 mg/kg in time interval of 2 hours; assay type: functional
In short: (§1)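 Adult male Sprague-Dawley rats (150-200 g), 3-7 per group, given agent ip in saline containing DMSO; vehicle controls received saline/DMSO. Locomotion counted in an electronic activity monitor, reported as mean ± SEM counts/hour for 0-1, 1-2 and 2-3 h. Comparison by ANOVA, then post-hoc t tests against vehicle.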

[2] = biological target: Sodium-dependent dopamine transporter (Rattus norvegicus, UniProt P23977); assay: Binding affinity for dopamine transporters in rat brain tissue.; assay type: tissue-based
In short: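 Crude membrane fraction from rat corpus striatum homogenate. Nonspecific binding defined with 30 μM methylphenidate. Each agent tested at six concentrations in duplicate. Concentration-inhibition curves computer-fit for IC50 ± SEM, converted to Ki = IC50/(1 + [L/Kd]).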

Rattus norvegicus [3] = assay: The compound was evaluated for its behavioral activity i.e., locomotor arousal in rat for a dose of 1 mg/kg in time interval of 1 hour; assay type: functional; in short: as §1
Rattus norvegicus [4] = assay: The compound was evaluated for its behavioral activity i.e., locomotor arousal in rat for a dose of 1 mg/kg in time interval of 3 hours; assay type: functional; in short: as §1
Rattus norvegicus [5] = assay: The compound was evaluated for its behavioral activity i.e., locomotor arousal in rat for a dose of 0.3 mg/kg in time interval of 3 hours; assay type: functional; in short: as §1
Rattus norvegicus [6] = assay: The compound was evaluated for its behavioral activity i.e., locomotor arousal in rat for a dose of 3 mg/kg in time interval of 3 hours; assay type: functional; in short: as §1
Rattus norvegicus [7] = assay: The compound was evaluated for its behavioral activity i.e., locomotor arousal in rat for a dose of 3 mg/kg in time interval of 1 hour; assay type: functional; in short: as §1
Rattus norvegicus [8] = assay: The compound was evaluated for its behavioral activity i.e., locomotor arousal in rat for a dose of 0.3 mg/kg in time interval of 1 hour; assay type: functional; in short: as §1
Rattus norvegicus [9] = assay: The compound was evaluated for its behavioral activity i.e., locomotor arousal in rat for a dose of 3 mg/kg in time interval of 2 hours; assay type: functional; in short: as §1
Rattus norvegicus [10] = assay: The compound was evaluated for its behavioral activity i.e., locomotor arousal in rat for a dose of 0.3 mg/kg in time interval of 2 hours; assay type: functional; in short: as §1
Rattus norvegicus [11] = assay: The compound was evaluated for its behavioral activity i.e., locomotor arousal in rat for a dose of 1 mg/kg in time interval of 3 hours, expressed as mean =/- SEM activity; assay type: functional; in short: as §1

Sequence of Sodium-dependent dopamine transporter (P23977 whole entry): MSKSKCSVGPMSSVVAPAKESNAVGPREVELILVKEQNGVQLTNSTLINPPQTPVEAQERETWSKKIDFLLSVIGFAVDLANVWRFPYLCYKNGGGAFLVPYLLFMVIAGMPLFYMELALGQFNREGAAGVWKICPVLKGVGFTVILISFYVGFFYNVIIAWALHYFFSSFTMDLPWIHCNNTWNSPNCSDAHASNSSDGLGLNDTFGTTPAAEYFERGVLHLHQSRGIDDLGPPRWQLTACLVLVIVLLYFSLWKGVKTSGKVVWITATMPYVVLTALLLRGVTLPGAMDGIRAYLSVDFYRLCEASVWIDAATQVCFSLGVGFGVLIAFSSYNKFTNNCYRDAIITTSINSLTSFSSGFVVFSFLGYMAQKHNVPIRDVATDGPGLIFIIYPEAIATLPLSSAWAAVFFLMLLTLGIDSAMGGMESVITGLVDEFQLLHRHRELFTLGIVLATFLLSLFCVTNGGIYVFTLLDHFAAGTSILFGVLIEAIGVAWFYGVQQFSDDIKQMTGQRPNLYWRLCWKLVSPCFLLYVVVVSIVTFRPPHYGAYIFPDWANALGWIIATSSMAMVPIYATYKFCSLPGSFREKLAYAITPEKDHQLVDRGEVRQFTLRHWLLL

Row | Molecule | Count/h (Rattus norvegicus [1]) | Ki [2] [nM] | Count/h (Rattus norvegicus [3]) | Count/h (Rattus norvegicus [7]) | Count/h (Rattus norvegicus [9]) | also measured
1 | COC(=O)[C@H]1C(c2ccc(I)cc2)C[C@H]2CCC1N2C (stereo partly drawn) | <9990 | 1.4 | <6820 |  |  | Count/h (Rattus norvegicus [4]): <9710
2 | CC(C)OC(=O)[C@@H]1C2CC[C@H](C[C@@H]1c1ccc(I)cc1)N2CCF |  | 4.4 |  |  |  | 
3 | CC(C)OC(=O)[C@@H]1C2CC[C@H](C[C@@H]1c1ccc(I)cc1)N2CCCF |  | 1.2 |  |  |  | 
4 | COC(=O)[C@H]1C(c2ccc(I)cc2)C[C@H]2CCC1N2CCCF (stereo partly drawn) | <1071 | 3.5 | <1943 | <3791 | <2109 | Count/h (Rattus norvegicus [5]): 210; Count/h (Rattus norvegicus [6]): <1410; Count/h (Rattus norvegicus [8]): 759; Count/h (Rattus norvegicus [4]): <325; Count/h (Rattus norvegicus [10]): 403
5 | COC(=O)[C@H]1C(c2ccc(I)cc2)C[C@H]2CCC1N2CCF (stereo partly drawn) | <4200 | 4 | <4180 | <6898 | <7796 | Count/h (Rattus norvegicus [5]): <3459; Count/h (Rattus norvegicus [6]): <7562; Count/h (Rattus norvegicus [11]): <4400; Count/h (Rattus norvegicus [8]): <2030; Count/h (Rattus norvegicus [10]): <2945
6 | COC(=O)[C@@H]1C2CC[C@@H](C[C@@H]1OC(=O)c1ccccc1)N2C (single isomer, unassigned) [COCAINE] | <1960 |  | <14940 | <15710 | <712 | 
7 | (2S,5R)-8-(2-Fluoro-ethyl)-3-(4-trimethylstannanyl-phenyl)-8-aza-bicyclo[3.2.1]octane-2-carboxylic acid methyl ester |  | > 10000 |  |  |  | 
8 | (2S,5R)-8-(3-Fluoro-propyl)-3-(4-trimethylstannanyl-phenyl)-8-aza-bicyclo[3.2.1]octane-2-carboxylic acid isopropyl ester |  | > 10000 |  |  |  | 
9 | (2S,5R)-8-(3-Fluoro-propyl)-3-(4-trimethylstannanyl-phenyl)-8-aza-bicyclo[3.2.1]octane-2-carboxylic acid methyl ester |  | > 10000 |  |  |  | 
